# Experimental data published in ChEMBL document CHEMBL2434944, “Novel acetamidothiazole derivatives: synthesis and in vitro anticancer evaluation” (Eur J Med Chem, 2013).
# Experiments:
# CAKI-1 = assay: Growth inhibition of human CAKI-1 cells assessed as cell growth at 10^-5 M after 48 hrs by sulforhodamine B assay relative to control; assay type: functional; conditions: CAKI-1, 48 h, read-out: Activity
# Method in brief: (§1)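 NCI-60 single-dose screen at 10^-5 M. Cells grown in RPMI 1640 with 5% FBS and 2 mM L-glutamine, plated at 5,000–40,000 cells/well according to doubling time, and preincubated 24 h at 37°C, 5% CO2. Compound dissolved in DMSO and added. Exposure 48 h. Adherent cells fixed with cold TCA (10% final), suspension cells with 16% final TCA. Read-out is 0.4% SRB staining, dye solubilised in 10 mM Tris, absorbance at 515 nm. Percent growth is calculated against the time-zero plate and untreated control.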
# ACHN = assay: Growth inhibition of human ACHN cells assessed as cell growth at 10^-5 M after 48 hrs by sulforhodamine B assay relative to control; assay type: functional; conditions: read-out: Activity; method in brief: as §1
# OVCAR-5 = assay: Growth inhibition of human OVCAR5 cells assessed as cell growth at 10^-5 M after 48 hrs by sulforhodamine B assay relative to control; assay type: functional; conditions: OVCAR-5, 48 h, read-out: Activity; method in brief: as §1
# OVCAR-4 = assay: Growth inhibition of human OVCAR4 cells assessed as cell growth at 10^-5 M after 48 hrs by sulforhodamine B assay relative to control; assay type: functional; conditions: OVCAR-4, 48 h, read-out: Activity; method in brief: as §1
# UACC-257 = assay: Growth inhibition of human UACC257 cells assessed as cell growth at 10^-5 M after 48 hrs by sulforhodamine B assay relative to control; assay type: functional; conditions: UACC-257, 48 h, read-out: Activity
# Method in brief: (§2)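 NCI-60 single-dose screen, 10^-5 M final. Cells grown in RPMI 1640 with 5% FBS and 2 mM L-glutamine, seeded at 5,000–40,000 cells/well by doubling time. Preincubated 24 h at 37°C, 5% CO2. Compound in DMSO, diluted in medium with gentamicin, then 48 h exposure. Fixed with cold TCA, SRB stained, A515 read. Percent growth vs untreated control, time-zero plate corrected.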
# MDA-MB-435 = assay: Growth inhibition of human MDA-MB-435 cells assessed as cell growth at 10^-5 M after 48 hrs by sulforhodamine B assay relative to control; assay type: functional; conditions: MDA-MB-435, 48 h, read-out: Activity; method in brief: as §1
# Malme-3M = assay: Growth inhibition of human MALME-3M cells assessed as cell growth at 10^-5 M after 48 hrs by sulforhodamine B assay relative to control; assay type: functional; conditions: read-out: Activity; method in brief: as §1
# SNB-75 = assay: Growth inhibition of human SNB75 cells assessed as cell growth at 10^-5 M after 48 hrs by sulforhodamine B assay relative to control; assay type: functional; conditions: SNB-75, 48 h, read-out: Activity; method in brief: as §1
# SF-268 = assay: Growth inhibition of human SF268 cells assessed as cell growth at 10^-5 M after 48 hrs by sulforhodamine B assay relative to control; assay type: functional; conditions: SF-268, 48 h, read-out: Activity; method in brief: as §1
# SW-620 = assay: Growth inhibition of human SW620 cells assessed as cell growth at 10^-5 M after 48 hrs by sulforhodamine B assay relative to control; assay type: functional; conditions: SW-620, 48 h, read-out: Activity; method in brief: as §2
# HT-29 = assay: Growth inhibition of human HT-29 cells assessed as cell growth at 10^-5 M after 48 hrs by sulforhodamine B assay relative to control; assay type: functional; conditions: HT-29, 48 h, read-out: Activity; method in brief: as §1
# [1] = Growth inhibition of human HCC2998 cells assessed as cell growth at 10^-5 M after 48 hrs by sulforhodamine B assay relative to control; assay type: functional; conditions: HCC 2998, 48 h, read-out: Activity; method in brief: as §1
# NCI-H322M = assay: Growth inhibition of human NCI-H322M cells assessed as cell growth at 10^-5 M after 48 hrs by sulforhodamine B assay relative to control; assay type: functional; conditions: read-out: Activity; method in brief: as §1
# NCI-H23 = assay: Growth inhibition of human NCI-H23 cells assessed as cell growth at 10^-5 M after 48 hrs by sulforhodamine B assay relative to control; assay type: functional; conditions: NCI-H23, 48 h, read-out: Activity; method in brief: as §1
# HOP-62 = assay: Growth inhibition of human HOP62 cells assessed as cell growth at 10^-5 M after 48 hrs by sulforhodamine B assay relative to control; assay type: functional; conditions: HOP-62, 48 h, read-out: Activity; method in brief: as §1
# MOLT-4 = assay: Growth inhibition of human MOLT4 cells assessed as cell growth at 10^-5 M after 48 hrs by sulforhodamine B assay relative to control; assay type: functional; conditions: MOLT-4, 48 h, read-out: Activity; method in brief: as §1
# K562 = assay: Growth inhibition of human K562 cells assessed as cell growth at 10^-5 M after 48 hrs by sulforhodamine B assay relative to control; assay type: functional; conditions: K562, 48 h, read-out: Activity; method in brief: as §1
# Vitamin D3 receptor = biological target: T1, Vitamin D3 receptor (Homo sapiens, UniProt P11473); assay: Inhibition of human vitamin D3 receptor
# T1 sequence (P11473 whole entry): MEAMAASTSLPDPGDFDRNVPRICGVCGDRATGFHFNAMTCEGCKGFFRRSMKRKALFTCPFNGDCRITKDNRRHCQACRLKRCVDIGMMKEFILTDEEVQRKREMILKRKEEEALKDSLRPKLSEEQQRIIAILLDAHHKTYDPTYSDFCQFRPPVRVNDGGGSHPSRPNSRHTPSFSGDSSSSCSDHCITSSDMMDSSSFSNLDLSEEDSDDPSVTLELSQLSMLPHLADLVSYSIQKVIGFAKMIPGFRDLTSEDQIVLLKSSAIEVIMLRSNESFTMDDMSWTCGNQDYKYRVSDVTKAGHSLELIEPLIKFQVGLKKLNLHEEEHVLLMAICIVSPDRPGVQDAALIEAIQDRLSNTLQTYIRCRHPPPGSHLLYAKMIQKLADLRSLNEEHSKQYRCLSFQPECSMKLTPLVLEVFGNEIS
# Thymidylate synthase = Thymidylate synthase (Homo sapiens, UniProt P04818); assay: Inhibition of human thymidylate synthase
# Sequence of Thymidylate synthase (P04818 whole entry): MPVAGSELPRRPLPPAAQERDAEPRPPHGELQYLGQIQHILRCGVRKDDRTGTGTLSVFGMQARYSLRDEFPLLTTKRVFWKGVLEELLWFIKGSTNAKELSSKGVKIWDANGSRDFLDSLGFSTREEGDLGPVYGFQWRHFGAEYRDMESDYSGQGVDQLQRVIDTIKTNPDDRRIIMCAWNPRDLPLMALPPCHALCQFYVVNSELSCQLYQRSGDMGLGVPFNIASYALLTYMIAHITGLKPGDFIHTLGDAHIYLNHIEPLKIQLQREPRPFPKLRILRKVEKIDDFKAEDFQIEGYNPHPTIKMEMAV
# [2] = biological target: Proto-oncogene tyrosine-protein kinase Src (Homo sapiens, UniProt P12931); assay: Inhibition of human SRC
# Sequence of Proto-oncogene tyrosine-protein kinase Src (P12931 2-536 limits assumed): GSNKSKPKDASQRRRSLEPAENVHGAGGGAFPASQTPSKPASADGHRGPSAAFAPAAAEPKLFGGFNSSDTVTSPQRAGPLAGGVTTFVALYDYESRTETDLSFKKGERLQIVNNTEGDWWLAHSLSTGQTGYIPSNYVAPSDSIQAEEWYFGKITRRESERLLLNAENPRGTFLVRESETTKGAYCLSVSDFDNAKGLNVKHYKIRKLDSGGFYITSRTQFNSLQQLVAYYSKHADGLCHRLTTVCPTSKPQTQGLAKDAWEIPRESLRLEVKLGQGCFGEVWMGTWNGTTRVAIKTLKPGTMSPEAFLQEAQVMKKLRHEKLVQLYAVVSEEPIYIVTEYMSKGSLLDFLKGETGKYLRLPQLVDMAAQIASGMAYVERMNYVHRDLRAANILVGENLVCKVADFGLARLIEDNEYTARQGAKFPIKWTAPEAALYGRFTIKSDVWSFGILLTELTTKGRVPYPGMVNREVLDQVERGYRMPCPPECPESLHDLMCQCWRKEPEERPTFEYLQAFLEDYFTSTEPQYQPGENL
# [3] = biological target: Mitogen-activated protein kinase 1 (Homo sapiens, UniProt P28482); assay: Inhibition of human MAPK1
# Sequence of Mitogen-activated protein kinase 1 (P28482 whole entry): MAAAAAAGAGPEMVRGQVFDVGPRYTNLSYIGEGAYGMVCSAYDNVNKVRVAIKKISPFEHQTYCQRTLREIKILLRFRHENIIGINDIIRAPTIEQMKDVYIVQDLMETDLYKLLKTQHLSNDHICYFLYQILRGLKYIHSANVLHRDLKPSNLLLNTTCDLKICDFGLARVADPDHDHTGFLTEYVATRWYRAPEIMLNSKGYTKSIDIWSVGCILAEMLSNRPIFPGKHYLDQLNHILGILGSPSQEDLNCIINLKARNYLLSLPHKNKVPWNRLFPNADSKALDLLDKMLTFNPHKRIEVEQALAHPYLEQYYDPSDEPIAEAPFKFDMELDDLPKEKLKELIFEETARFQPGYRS
# MDA-MB-468 = assay: Growth inhibition of human MDA-MB-468 cells assessed as cell growth at 10^-5 M after 48 hrs by sulforhodamine B assay relative to control; assay type: functional; conditions: MDA-MB-468, 48 h, read-out: Activity; method in brief: as §1
# MCF7 = assay: Growth inhibition of human MCF7 cells assessed as cell growth at 10^-5 M after 48 hrs by sulforhodamine B assay relative to control; assay type: functional; conditions: MCF7, 48 h, read-out: Activity; method in brief: as §1
# UO-31 = assay: Growth inhibition of human UO31 cells assessed as cell growth at 10^-5 M after 48 hrs by sulforhodamine B assay relative to control; assay type: functional; conditions: UO-31, 48 h, read-out: Activity; method in brief: as §2
# SN12C = assay: Growth inhibition of human SN12C cells assessed as cell growth at 10^-5 M after 48 hrs by sulforhodamine B assay relative to control; assay type: functional; conditions: read-out: Activity; method in brief: as §1
# TK-10 = assay: Growth inhibition of human TK10 cells assessed as cell growth at 10^-5 M after 48 hrs by sulforhodamine B assay relative to control; assay type: functional; conditions: TK-10, 48 h, read-out: Activity; method in brief: as §2
Structure (SMILES),growth at 10 µM (CAKI-1) [%],growth at 10 µM (ACHN) [%],growth at 10 µM (OVCAR-5) [%],growth at 10 µM (OVCAR-4) [%],growth at 10 µM (UACC-257) [%],growth at 10 µM (MDA-MB-435) [%],growth at 10 µM (Malme-3M) [%],growth at 10 µM (SNB-75) [%],growth at 10 µM (SF-268) [%],growth at 10 µM (SW-620) [%],growth at 10 µM (HT-29) [%],growth at 10 µM [1] [%],growth at 10 µM (NCI-H322M) [%],growth at 10 µM (NCI-H23) [%],growth at 10 µM (HOP-62) [%],growth at 10 µM (MOLT-4) [%],growth at 10 µM (K562) [%],Ki (Vitamin D3 receptor) [µM],Ki (Thymidylate synthase) [µM],Ki [2] [µM],other results
Cc1ccc(-c2csc(=N)n2CC(=O)N2CCN(c3ccccc3)CC2)cc1,70.4,81.2,110,88.4,106,92.2,118,95.8,105,105,111,104,99.7,101,111,94.5,100,1.03,5.6,13.5,Ki [3]: 2.09 µM; growth at 10 µM (MDA-MB-468): 97.6%; growth at 10 µM (MCF7): 81.4%; growth at 10 µM (UO-31): 78.8%; growth at 10 µM (SN12C): 85.2%; growth at 10 µM (TK-10): 140%
N=c1scc(-c2ccccc2)n1CC(=O)N1CCOCC1,76.2,88,96.3,97.3,111,101,102,59.4,104,98,106,104,97.9,95.8,90,95.2,89.2,24.4,6.22,20.2,Ki [3]: 13.8 µM; growth at 10 µM (MDA-MB-468): 98.4%; growth at 10 µM (MCF7): 89.5%; growth at 10 µM (UO-31): 58%; growth at 10 µM (SN12C): 101%; growth at 10 µM (TK-10): 132%
CC(=O)N1CCN(C(=O)Cn2c(-c3ccccc3)csc2=N)CC1,76.8,89.5,105,96.9,98.5,105,141,67.7,100,109,101,107,94.4,98.5,85.3,96.2,86.8,4.66,10.9,34.3,Ki [3]: 3.67 µM; growth at 10 µM (MDA-MB-468): 94.6%; growth at 10 µM (MCF7): 94.8%; growth at 10 µM (UO-31): 60.4%; growth at 10 µM (SN12C): 95.8%; growth at 10 µM (TK-10): 138%
Cc1ccc(-c2csc(=N)n2CC(=O)N2CCN(C)CC2)cc1,78,81.2,116,87.4,102,83.4,128,73.5,96.7,98.4,110,103,104,93.3,99.5,76.3,82.9,17.1,19.3,4.73,Ki [3]: 1.89 µM; growth at 10 µM (MDA-MB-468): 98.6%; growth at 10 µM (MCF7): 93.2%; growth at 10 µM (UO-31): 83.1%; growth at 10 µM (SN12C): 93.2%; growth at 10 µM (TK-10): 129%
